Most compounds without a hit are left out; they make up all but 1.1% or so of the library.
MT1-MMP txn act = MT1-MMP promoter reporter activation – cell-based, luciferase luminescence, primary screen. HT1080 MT1-MMP promoter luciferase reporter, overnight; active compounds read high. activation factor at 10 µM. hit rate 0.16% among 86,000. AID 750, 2007;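 active means activation factor of at least 2 for MT1-MMP transcription at 10 µM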
HEK293 NFkB inh = inhibitors of PMA/ionomycin-induced NF-kB reporter, primary screen, antigen receptor NF-kB inhibitor project, cell-based, HEK-293 luciferase reporter, luminescence. AID 465, 2006. inhibition, % at 3 µM. HEK-293 NF-kB luciferase reporter. hit rate 0.21% among 62,000;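 active means inhibition above the mean of all tested compounds plus 3 SD, cut at about 40% in these data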;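 further: 0% = stimulated DMSO wells and 100% = 10 µM reference inhibitor 5653914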
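System: NF-kB luciferase reporter HEK-293 cells | Replication: Single test | Control set: DMSO vs reference inhibitor | Evaluation: % inhibition | Schedule: 1 h pretreatment, 16 h stimulation, 37 °C | Probe or stimulus: PMA with ionomycin | Compound dosing: One dose, 3 µM | Detection: Luciferase luminescence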
Her2 expr inh = inhibitors of Her2 protein expression, primary screen, SKBR-3 cells, AlphaScreen, 66K library | SKBR-3 HER2 protein level, 18-24 h; active compounds read low | hit rate 0.69% among 65,000 | HER2 level % of control, % at 10 µM | AID 645, 2007;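 active means HER2 level under 5% of the carrier-only control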;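 further: 100% = DMSO carrier and 0% = 500 nM PU-H71 HSP90 inhibitor; lower value means stronger loss of Her2 protein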
Target sequence (P04626 whole entry, looked up): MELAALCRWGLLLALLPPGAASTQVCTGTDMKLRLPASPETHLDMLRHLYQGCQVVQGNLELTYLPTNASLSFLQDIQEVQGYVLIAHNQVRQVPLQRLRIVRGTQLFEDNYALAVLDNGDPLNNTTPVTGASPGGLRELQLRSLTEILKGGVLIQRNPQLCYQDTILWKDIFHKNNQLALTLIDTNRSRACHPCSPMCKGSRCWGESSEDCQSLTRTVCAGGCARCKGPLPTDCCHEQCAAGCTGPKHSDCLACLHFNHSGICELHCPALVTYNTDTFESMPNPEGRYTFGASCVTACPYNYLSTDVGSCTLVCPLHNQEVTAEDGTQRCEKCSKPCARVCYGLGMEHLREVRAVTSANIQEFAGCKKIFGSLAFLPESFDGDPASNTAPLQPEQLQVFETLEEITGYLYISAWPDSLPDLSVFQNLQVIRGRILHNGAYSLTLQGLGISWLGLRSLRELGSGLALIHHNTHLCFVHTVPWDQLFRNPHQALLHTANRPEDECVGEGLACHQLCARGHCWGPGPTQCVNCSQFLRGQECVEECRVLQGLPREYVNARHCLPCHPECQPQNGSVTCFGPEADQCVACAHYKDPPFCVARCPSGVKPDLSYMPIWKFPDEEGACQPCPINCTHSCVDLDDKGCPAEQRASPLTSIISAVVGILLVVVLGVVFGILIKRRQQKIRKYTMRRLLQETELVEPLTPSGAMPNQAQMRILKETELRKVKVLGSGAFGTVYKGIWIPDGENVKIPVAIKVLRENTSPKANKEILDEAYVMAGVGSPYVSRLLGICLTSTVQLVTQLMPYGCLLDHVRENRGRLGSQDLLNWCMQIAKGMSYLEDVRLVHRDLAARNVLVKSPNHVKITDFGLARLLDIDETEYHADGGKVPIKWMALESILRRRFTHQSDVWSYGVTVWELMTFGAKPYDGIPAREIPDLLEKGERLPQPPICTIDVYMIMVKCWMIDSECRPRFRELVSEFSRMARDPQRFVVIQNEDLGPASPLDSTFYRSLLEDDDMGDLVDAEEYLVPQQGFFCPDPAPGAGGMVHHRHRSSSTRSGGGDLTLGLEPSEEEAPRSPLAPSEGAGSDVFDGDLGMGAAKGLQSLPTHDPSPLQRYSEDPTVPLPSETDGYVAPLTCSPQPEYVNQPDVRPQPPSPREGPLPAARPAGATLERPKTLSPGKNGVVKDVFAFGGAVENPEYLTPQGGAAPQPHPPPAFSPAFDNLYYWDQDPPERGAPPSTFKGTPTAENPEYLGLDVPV
JNK3 inh = JNK3 kinase activity inhibitors, primary screen, biochemical, human, purified enzyme; Mitogen-activated protein kinase 10 (Homo sapiens), P53779; HTS; inhibition, % at 8 µM; hit rate 0.61% among 60,000; AID 746, 2007; in the data active means inhibition above about 17%;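 further: 0% = DMSO and 100% = reference inhibitor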
AP complement = alternative complement pathway inhibitors, primary screen, biochemical, ELISA, human serum, orthogonally pooled compounds | LPS-coated ELISA, C3 deposition; tested in compound mixtures | inhibition, % at 5 µM | hit rate 0.08% among 62,000 | AID 1235, 2008;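 active means inhibition above 30% in each of the two pooled mixtures holding the compound, so the lower value exceeds 30%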;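 further: 0% = serum in Mg-EGTA without compound and 100% = EDTA serum blank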
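Test system – human serum alternative complement pathway, C3 deposition on LPS-coated wells · Buffer or medium – diluted human serum in Mg2+-EGTA GVB++ · Compound dosing – 5 µM each compound, pools of ten, 50 µM per pool · Schedule – 1 h serum-compound exposure at 37 °C · Measured by – Anti-C3 ELISA, OD 450 nm · Read-out basis – percent inhibition of C3 deposition onto LPS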
* = called active by the depositor; / = no result given.

SMILES	MT1-MMP txn act	HEK293 NFkB inh	Her2 expr inh	JNK3 inh	AP complement
O=S1(=O)C=C(Sc2nnc(-c3ccccc3)o2)c2ccccc21	1.3	12	-9.4*	-1	2
Cc1cccc2c1N(CCCOc1ccccc1)C(=O)C2=O	1.1	/	/	/	/
COC(=O)c1ccccc1NC(=O)Cn1cnc2c1c(=O)n(C)c(=O)n2C	1.1	18	163	3	-10
COc1ccc(CNc2ccc(C(=O)O)cc2)cc1	1.1	0	-30*	0	4
Cc1cccc(NC(=O)Cc2ccc(F)cc2)c1	1.3	/	/	/	/
Cc1cccc(NC(=O)Cc2noc3ccccc23)c1	2.1*	/	/	/	/
CCOc1cc(C2NC(=O)NC(C)=C2C(=O)OCc2ccccc2)ccc1O (configuration not stated)	1.1	11	104	19*	7
O=C1CC(Nc2ccccc2)C(=O)N1Cc1ccccc1 (configuration not stated)	1.1	/	/	/	/
Cc1cc(-c2nnc3n2N=C(c2ccc(-c4ccccc4)cc2)CS3)n[nH]1	1.1	6	-21*	5	15
COC(=O)c1c(NC(=O)Cc2cccs2)sc(C)c1C	1.2	7	63	18*	11
Cc1ccccc1-n1nc(C)c2cc(C(=O)N3CCOCC3)sc21	1.3	10	89	23*	11
COc1cccc(-c2nn3c(-c4cc(C)[nH]n4)nnc3s2)c1	0.9	5	145	5	3
CCn1c(SCC(=O)N2c3ccccc3CCc3ccccc32)nc2c1c(=O)n(C)c(=O)n2C	0.9	4	-3.2*	-5	-7
CCC(=O)Nc1ccc(C(=O)n2ccc(C)n2)cc1	1.1	8	110	1	35*
Cc1cc(N2CCC3(CC2)OCCO3)n2nc(C)c(-c3ccc(Cl)cc3)c2n1	1.4	11	-19*	/	-4
COc1ccc2sc(NC(=O)CC(C)C)nc2c1	1.7	-4	-19*	9	6
CNC(=O)CCn1nc(-c2ccccc2)c2ccccc2c1=O	1.1	/	99	4	/
OCCN1CCOCCN(CCO)CCN(CCO)CC1	0.9	-2	84	4	5
COc1ccc(COC(=O)C2=C(C)NC(=O)NC2c2ccc(O)c(OC)c2)cc1 (configuration not stated)	1.2	15	129	27*	13
COc1ccccc1N1CCN(CC(=O)c2c(C)[nH]c3ccccc23)CC1	1.1	13	103	-6	-8
CCOC(=O)c1ccc2[nH]c3c(c2c1)CCCC3C(=O)OCC (configuration not stated)	1.2	/	/	/	/
Cc1ccc(O)c(N=CC2=C(O)c3ccccc3C2=O)c1	1.8	0	67	15	11
COc1ccc(/C=C/C(O)=C2/C(=O)N(C)C3(C)CC2c2ccccc2O3)cc1 (configuration not stated)	0.9	12	-6.0*	-5	16
CC(C)c1ccc(NC(=O)C2CC(=O)N(C(C)C)C2)cc1 (configuration not stated)	1.2	1	88	0	2
COc1ccc(Cl)cc1NC(=O)c1c(-c2ccccc2)noc1C	1	3	57	6	25
SMILES	MT1-MMP txn act	HEK293 NFkB inh	Her2 expr inh	JNK3 inh	AP complement
Cc1cccc(N2CCN(C(=O)CSCc3c(C)noc3C)CC2)c1C	1.4	24	78	1	12
CCOC(=O)c1ccc2[nH]c3c(c2c1)CCCCC3=O	1	-9	69	24*	14
NC(=O)NCC1CC1	1	/	/	/	/
COc1ccc(NC(=O)c2cccnc2N2CCCCC2)cc1	1	4	127	-2	9
CCc1nc(SCc2nnc(-c3ccc(C)cc3)o2)c2c(C)c(C)sc2n1	1.2	/	/	/	/
Cc1nc(N(C)C)ncc1C(=O)O	1.2	/	/	/	/
CCN(CC)c1ccc2cc(-c3nnc(-c4ccccc4)o3)c(=O)oc2c1	2*	/	/	/	/
COc1cc(C(=O)Nc2nc3ccccc3s2)ccc1OCc1c(C)noc1C	1.3	/	/	/	/
COc1ccc(C(=O)n2nc(C)cc2Nc2ccccc2)cc1	2.1*	/	/	/	/
O=C(CCNC(=O)Cn1cnc2ccccc2c1=O)NCCC1=CCCCC1	1.3	-2	88	4	25
Cc1cc2c(n1-c1ccc(Cl)cc1)CC(C)(C)CC2=O	1.2	/	/	/	/
COc1ccc(/C(N)=C/C(=O)C(C)(C)C)cc1	1.3	8	115	-1	-5
COc1cccc(N2CCN(c3ncnc4c3[nH]c3ccc(F)cc34)CC2C)c1 (configuration not stated)	0.3	/	-26*	6	-5
COc1ccc(CCNC(=O)C2CCCN(Cc3nc(-c4ccccc4C)oc3C)C2)cc1OC (configuration not stated)	1	-5	92	5	7
CCn1c(N2CCN(CC(=O)Nc3cccc(C)c3C)CC2)nc2ccccc21	1	10	68	0	4
Cc1cccc2nc(=S)n(C(=O)c3ccco3)n12	2.1*	-54	46	2	-15
Cc1nc2ncnn2c(C)c1Cc1ccc(Cl)cc1	1.1	/	/	/	/
O=C1C(C2=C(O)c3ccccc3C2=O)=Nc2ccccc21	/	7	-16*	3	2
Cc1sc2ncnc(Sc3nnnn3-c3ccccc3)c2c1C	1.1	26	-14*	-3	9
CCOc1ccc(NC(=O)CN2CCN(CC(=O)Nc3ccc(C(=O)OC)cc3)CC2)cc1	1.3	14	101	3	23
CCOC(=O)N1CCN(c2cc3nccnc3cc2F)CC1	1	20	87	6	5
COc1ccc(-c2nnn(Cc3ccccc3F)n2)cc1	2.3*	/	/	/	/
CCOC(=O)C1C(=O)NC(N2CCc3ccccc32)=NC1c1ccccc1 (configuration not stated)	1	11	100	-2	-20
Cc1cc(NC(=O)CSC2=NCCS2)no1	1	1	93	-2	18
C=C(C)COc1ccc(-c2nc(N)ncc2-c2ccc(OC)cc2)c(O)c1	1.2	20	100	23*	11
SMILES	MT1-MMP txn act	HEK293 NFkB inh	Her2 expr inh	JNK3 inh	AP complement
Cc1ccc(S(=O)(=O)NCC(=O)N(CC(=O)NCC2CCCO2)C2CCCC2)cc1 (configuration not stated)	1.2	21	128	4	10
Cc1occc1-c1nnc(SCC(=O)c2c(N)n(Cc3ccccc3)c(=O)n(C)c2=O)n1C	1	14	87	0	13
CCOC(=O)N1CCC(NC(=O)CS(=O)(=O)Cc2nc(-c3cccc(OC)c3)oc2C)CC1	1.1	5	127	3	12
CO/C=C/C#CC1(O)CCN(C)CC1	0.9	3	112	-1	10
COc1ccc(CSc2nnc(N)s2)cc1F	1	5	82	-6	6
Cc1ccc2cc(CCNC(=O)C(C)(C)C)c(=O)[nH]c2c1	1.1	13	80	-3	16
O=C(Nc1cc(C(F)(F)F)ccc1N1CCOCC1)c1ccc[n+]([O-])c1	1.1	/	/	/	/
O=C(c1ccco1)N(Cc1ccco1)c1ccc(O)cc1	1	5	-16*	-1	13
CC(C)N(Cc1nc(-c2ccccc2)no1)C(=O)CN1C(=O)c2ccccc2C1=O	1	-2	-19*	5	16

Screening results (PubChem)
